Structures are written as SMILES. Where “and” joins values, the source holds several entries; their conditions need not be identical. Equal values may be shown once. The campaign covered roughly 2,500 compounds. About 1,500 (60%) were called active.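 The calls were made as follows: active = inhibition of at least 30% at 20 µM; inactive = the rest.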 So high a share suggests a set chosen from earlier hits. The list is a sample of the results.

A word on the inhibition: it is the relative decrease from the control value, in per cent.

Sequence of Carboxy-terminal domain RNA polymerase II polypeptide A small phosphatase 1 (Homo sapiens) (Q9GZU7 76-261 limits assumed): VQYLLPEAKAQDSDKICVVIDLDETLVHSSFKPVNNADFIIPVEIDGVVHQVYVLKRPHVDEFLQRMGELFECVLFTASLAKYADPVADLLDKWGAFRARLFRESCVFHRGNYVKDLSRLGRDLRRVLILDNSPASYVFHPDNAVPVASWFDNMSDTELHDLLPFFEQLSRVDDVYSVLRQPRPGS

The assay addresses Carboxy-terminal domain RNA polymerase II polypeptide A small phosphatase 1 (Homo sapiens) (UniProt Q9GZU7). As to the kind of experiment: SCP1 dephosphorylation blockade at one dose – biochemical, colorimetric, single concentration, confirmation (AID 540281).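 Also: plate controls were DMSO with enzyme for no effect and buffer wells lacking enzyme for full effect.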 To be noted: recombinant SCP-1 catalytic domain, phosphate release, malachite green absorbance; at 20 µM; active compounds read high. In outline: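 assay system = SCP-1 catalytic fragment (residues 76-261) | timing = Enzyme–substrate reaction 45 min, room temperature | measured by = colorimetric absorbance at 630 nm of released free orthophosphate | also added = Phospho-17-mer peptide substrate | compound dosing = single 20 µM final compound concentration, 1.0% DMSO | medium = Acidic Tris acetate with 10 mM MgCl2 and Tween-20, pH 5.5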
`O=C(Cn1cc(/C=N/NC(=O)c2cccc(C(F)(F)F)c2)c2ccccc21)Nc1ccc(F)cc1`: the inhibition is 39.4% (active).

On to `O=C(O)c1ccc(N/N=C/c2ccc3ncccc3c2)cc1`, for which the inhibition is 39.7% (active).

Take `COc1ccc(Cc2nnc(NC(=O)Cc3cccs3)s2)cc1`: the inhibition was 77.3% (active).

With `Cc1ccc(N=Cc2c(O)n(-c3nccs3)c(=O)c3ccccc23)c(C)c1`, the inhibition was -12.9% (inactive).

On to `COC(=O)c1ccc(-c2c(-c3ccccc3)ncc3cc(OC)c(OC)cc23)cc1`, for which the inhibition was -1.8% (inactive).

In the case of `COc1ccc(/C=C/C(=O)OCC(=O)NC2CCCCCC2)cc1OC`, the inhibition was 45.2% (active).

With `Cc1ccc(CCNC(=O)c2ccc3nc4ccccc4c(=O)n3c2)cc1`, the inhibition is 41.5% (active).

As for `CCOC(=O)C1CCCN(C(=O)CN(c2ccc(OC)cc2)S(=O)(=O)c2c(C)noc2C)C1` (stereo not drawn), the inhibition is -13.6% (inactive).

Regarding `CC1=NN(C(=O)CCc2ccccc2O)C(O)(C(F)(F)F)C1` (stereo not drawn), the inhibition is -13.9% (inactive).

As to `O=C(c1ccc(CS(=O)(=O)c2ccccc2)o1)N1CCN(c2ccccc2)CC1`, the inhibition is 59.1% (active).

For the compound `CC1=NNC(=O)C1CCC(=O)N/N=C\c1cccc(Cl)c1` (stereo not drawn), the inhibition is -18.8% (inactive).

Consider `CCCCSc1nnc(-c2ccc(C)cc2)o1`, for which the inhibition was -16.3% (inactive).

For the compound `Cc1c(Cl)cnc(NC(=O)COC(=O)c2ccc(S(=O)(=O)NCc3ccco3)cc2)c1Cl`, the inhibition is 67% (active).

As for `Cc1c([N+](=O)[O-])c(N)nn1C`, the inhibition is 3.58% (inactive).

With `Cc1ccccc1NC(=O)CN1C(=O)N/C(=C\c2cccn2-c2cccc(C(=O)O)c2)C1=O`, the inhibition is 82.2% (active).

As for `COc1ccc(NC(=O)N(C)C[C@H]2Oc3ccc(NC(=O)C4CC4)cc3C(=O)N([C@H](C)CO)C[C@@H]2C)cc1`, the inhibition was 2.35% (inactive).

`COc1cccc(CC(=O)OCC(=O)NCc2ccc3c(c2)OCO3)c1`: the inhibition was -5.6% (inactive).

Take `O=C(COC(=O)CCC(=O)c1cccs1)NCc1ccco1`: the inhibition is 75.5% (active).

For the compound `CCCc1nc(-c2cc3cc(C)ccc3[nH]c2=O)no1`, the inhibition is 84.7% (active).

Take `Cc1ccn2c(=O)nc(SCC(=O)NCc3ccc4c(c3)OCO4)nc2c1`: the inhibition is 57.6% (active).

`Cn1c(N)c(C(=O)COC(=O)c2ccc3ccccc3c2)c(=O)n(C)c1=O`: the inhibition is -18.1% (inactive).

As to `O=C1NN(c2ccccc2)C(=O)/C1=C/c1ccc(-c2cccc(C(=O)O)c2)o1`, the inhibition is 72.6% (active).

Regarding `CC[n+]1c(C)n(-c2ccccc2)c2ccc(NC(C)=O)cc21`, the inhibition is 85.8% (active).

As for `CC(NC(=O)CC1SC(N)=NC1=O)c1ccccc1` (stereo not drawn), the inhibition is -28.8% (inactive).

In the case of `COc1cccc2cc(-c3cc(=O)oc4cc(C)c(O)cc34)oc12`, the inhibition was 57.7% (active).

In the case of `O=C(COc1ccc(-n2cnnn2)cc1)Nc1ccccc1Cl`, the inhibition is 56.8% (active).

For the compound `Cc1ccc(Cc2nnc(SCC(=O)Nc3ccc(C)cc3C)[nH]c2=O)cc1`, the inhibition was 39.7% (active).

On to `Cc1ccc(SCC(=O)NC(=O)NCc2ccco2)c(C)c1`, for which the inhibition is 73.6% (active).

With `O=C(Nc1cccnc1)c1cc2cc(Br)ccc2oc1=O`, the inhibition was 68.8% (active).

`N/C(=N\OC(=O)N1c2ccccc2Sc2ccccc21)c1ccc(Br)cc1`: the inhibition was 46.1% (active).

As to `Cc1ccc(NC(=O)COC(=O)C2C3CC4OC(=O)C2C4C3)cc1Cl` (stereo not drawn), the inhibition is -2.24% (inactive).

With `Nn1cnnc1N/N=C/c1cc([N+](=O)[O-])c(Cl)cc1Cl`, the inhibition is 86.2% (active).

`O=C(Nc1cccc(F)c1)c1cc(-c2ccco2)nc2ccccc12`: the inhibition is 50.4% (active).

`N#Cc1ccc(C(=O)Nc2cccc3cccnc23)c(F)c1`: the inhibition was 3.88% (inactive).

Regarding `O=C(NN1C(=O)C2C3C=CC(O3)C2C1=O)c1ccccc1` (stereo not drawn), the inhibition was -10.8% (inactive).

As for `O=C(CN1CCN(c2ccc(Cl)cc2)CC1)c1ccccc1`, the inhibition was -15.3% (inactive).

As for `COc1ccc(N2CCN(C(=O)CSc3nc4cc(OC)c(OC)cc4cc3C#N)CC2)cc1`, the inhibition was 25.3% (inactive).

As for `COc1cccc(NC(C)=[N+](C)CCNS(=O)(=O)c2ccc(Cl)cc2)c1`, the inhibition was 92.4% (active).

`Cc1ccc(C(=O)NNC(=O)c2cc3cc4ccccc4nc3s2)cc1`: the inhibition was 61% (active).

Turning to `O=C(CCC(=O)N/N=C/c1ccc(Br)o1)N/N=C/c1ccc(Br)o1`, the inhibition was 40.3% (active).

Turning to `CC(=O)Nc1ccccc1Sc1ccc2c3c(cccc13)C(=O)N(c1ccc(C)cc1)C2=O`, the inhibition is 0.82% (inactive).

For `O=C1CCC(CCC(=O)N2CCCC(C(=O)c3ccc(Cl)cc3)C2)=NN1` (stereo not drawn), the inhibition is -8.97% (inactive).

Turning to `Cc1cc(/C=C2\SC(=O)N(C)C2=O)c(C)n1-c1cccc(C(=O)O)c1`, the inhibition is 38.7% (active).

For the compound `O=C(CCS(=O)(=O)c1ccc(Br)cc1)NCCc1ccc(Cl)cc1`, the inhibition was 55.6% (active).

In the case of `Cc1cc(C(=O)OCC(=O)NCc2ccco2)c(C)n1-c1ccccc1`, the inhibition was 67.3% (active).

With `C=Cc1ccc(C(=O)N2CCCC(CCC(=O)N3CCN(c4ccccn4)CC3)C2)cc1` (stereo not drawn), the inhibition is 67% (active).

Turning to `NC(=O)NC(=O)CSc1nc2cc([N+](=O)[O-])ccc2n1-c1cccc(C(F)(F)F)c1`, the inhibition is -1.8% (inactive).

For `COCCCn1c(Cc2csc(Nc3cccc(Cl)c3)n2)nnc1SCC(=O)OC1CCCCC1`, the inhibition was 59.1% (active).

For `Cc1oc2c(C)c3oc(=O)c(CC(=O)N[C@@H](CC(C)C)C(=O)N[C@@H](Cc4ccccc4)C(=O)O)c(C)c3cc2c1C`, the inhibition was 80.1% (active).

Turning to `CCCCCN1CC(O)=C(c2nc(-c3ccc(Cl)cc3)cs2)C1=N`, the inhibition was 71.5% (active).

With `COc1cccc(CNS(=O)(=O)c2csc(C(N)=O)c2)c1`, the inhibition is -12.2% (inactive).

For the compound `COc1ccc(OC)c(NC(=O)CSc2nc(-c3ccccc3)cc(=O)[nH]2)c1`, the inhibition was -9.58% (inactive).

As for `C[C@H](CO)N1C[C@H](C)[C@@H](CN(C)C(=O)NC2CCCCC2)Oc2ccc(NC(=O)c3ccncc3)cc2C1=O`, the inhibition is 6.94% (inactive).

For `N#Cc1ccccc1CN1C(=O)S/C(=C/c2cccn2-c2cccc(C(=O)O)c2)C1=O`, the inhibition was 67% (active).

Take `Cc1ccc(S(=O)(=O)Nc2ccc3c(c2)C(=O)N([C@H](C)CO)C[C@@H](C)[C@@H](CN(C)C(=O)Nc2cccc4ccccc24)O3)cc1`: the inhibition was 5.11% (inactive).

As for `O=C(NNC(=O)c1ccc2ccccc2c1)c1ccc(Cl)cc1`, the inhibition was 57.2% (active).

Consider `COCCCNc1nc2ccccc2nc1NS(=O)(=O)c1ccc(F)cc1`, for which the inhibition is -5.57% (inactive).

Turning to `CS(=O)(=O)C1=NN2C(=N)/C(=C\c3ccc(OCCOc4ccccc4)cc3)C(=O)N=C2S1`, the inhibition is 72% (active).

For `O=C(COC(=O)c1cnc(Cl)c(Cl)c1)NCc1ccco1`, the inhibition is 44.4% (active).

For the compound `COc1cc(Cl)cc(C2NC(=O)NC(C)=C2C(=O)NCc2ccccc2)c1O` (stereo not drawn), the inhibition was -19.7% (inactive) and -13.7% (inactive).

On to `C[N+](C)(C)CCNC(=O)c1cc[n+](Cc2ccccc2)c(/C=N/O)c1`, for which the inhibition was 83.3% (active).

For the compound `CN(CC(=O)Nc1cccc(F)c1)C(=O)C1CC(=O)N(CCc2ccccc2)C1` (stereo not drawn), the inhibition was -11.8% (inactive).

`Cc1c(CCC(=O)O)c(=O)oc2cc(OCc3ccc(Br)cc3)ccc12`: the inhibition is 38.7% (active).

Turning to `C[n+]1ccc(C(=O)NCc2ccccc2)cc1`, the inhibition was 80.1% (active).

For `CC(C)CCOc1ccc(C(=O)C[N+]2(C)CCOCC2)cc1`, the inhibition is 98.7% (active).

As for `Cc1ccc(NC(=O)c2cc(-c3ccc(C)o3)nc3ccccc23)nc1`, the inhibition was 67.9% (active).

Take `O=C(Cn1nnc(-c2ccc3c(c2)OCO3)n1)NCc1ccco1`: the inhibition was 30.9% (active).

For the compound `Cc1nn(-c2cc(Cl)ccc2N)c(=O)c2ccccc12`, the inhibition was 32.6% (active).

For the compound `N#CC1=C(SCc2ccccc2)NC(=O)C(C#N)C12CCCC2` (stereo not drawn), the inhibition was 9.2% (inactive).

With `O=C(COC(=O)/C=C/c1ccc(Br)o1)Nc1cccc(S(=O)(=O)N2CCOCC2)c1`, the inhibition is 16.4% (inactive).

For the compound `O=C(c1ccc2c(c1)OCO2)N1CCNc2ccccc2C1`, the inhibition was -27.2% (inactive).

With `O=C(Nc1cccc(F)c1)[C@@H]1CCCN1`, the inhibition was 0.82% (inactive).

`CC(C)c1ccc(NC(=S)NNc2ccc(Cl)c(C(=O)O)c2)cc1`: the inhibition was 4.8% (inactive).

Take `CCOc1ccc2nc(N(CCCN(C)C)C(=O)c3ccc(C(=O)c4ccccc4)cc3)sc2c1`: the inhibition was -4.94% (inactive).

On to `CSc1ccc(/C=N/NC(=O)c2cccc(Cl)c2)cc1`, for which the inhibition was 59.9% (active).

Consider `CO/N=C(\C(=O)N[C@@H]1C(=O)N2C(C(=O)O)=C(COC(C)=O)CS[C@H]12)c1csc(N)n1` (stereo in doubt), for which the inhibition is 43.7% (active).

For the compound `COc1ccc(OCC(=O)NNC(=O)c2ccc(-c3ccccc3)cc2)cc1`, the inhibition was 67.5% (active).

Turning to `O=C(CNC(=O)C(c1ccccc1)c1ccccc1)N/N=C\c1ccc2c(c1)OCO2`, the inhibition is -8.05% (inactive).

With `C[C@H](CO)N1C[C@H](C)[C@H](CN(C)C(=O)Nc2ccc(C(F)(F)F)cc2)Oc2c(NC(=O)c3ccncc3)cccc2C1=O`, the inhibition was 44.3% (active).

For the compound `O=[N+]([O-])c1cc(S(=O)(=O)Nc2cccc(Cl)c2)ccc1N=Nc1c(O)[nH]c2ccccc12`, the inhibition is 8.78% (inactive).

For the compound `CCC(=O)Nc1ccccc1N1CCN(S(C)(=O)=O)CC1`, the inhibition is -7.14% (inactive).

As to `CC1CCN(c2ccc(S(=O)(=O)Nc3cc(C(=O)O)cc(C(=O)O)c3)cc2[N+](=O)[O-])CC1`, the inhibition is 51.3% (active).

In the case of `Cc1ccc(CCCOC(=O)C[N+]2(C)CCCC2)cc1`, the inhibition is 78.5% (active).

With `CN(c1ccccc1)S(=O)(=O)c1ccc(Cl)c(C(=O)OCC(=O)NCc2ccco2)c1`, the inhibition is 56.5% (active).

Take `COc1ccc(Cl)cc1NC(=O)CCS(=O)(=O)c1ccc(Br)cc1`: the inhibition is 62.9% (active).

For `COc1ccc2[nH]c3c(C)c4cc[n+](C)cc4c(C)c3c2c1`, the inhibition is -2.43% (inactive).

For `O=C(COC(=O)c1ccccc1O)NCc1ccco1`, the inhibition is 59.3% (active).

As for `COc1ccc(Cl)cc1C=CC=NNC(=O)c1ccncc1`, the inhibition was 38.5% (active).

For the compound `COc1cccc2sc(N(CCCN(C)C)C(=O)C(c3ccccc3)c3ccccc3)nc12`, the inhibition was -18.8% (inactive).

On to `O=S(=O)(Nc1ccccc1Cl)c1cccc2nsnc12`, for which the inhibition was 48.1% (active).

With `O=c1[nH]n(-c2ccc([N+](=O)[O-])cc2)c(=O)c2ccccc12`, the inhibition is 46.7% (active).

In the case of `Cc1ccc(/C=C/C(=O)Nc2ccc([N+](=O)[O-])c(NC(=O)/C=C/c3ccc(C)o3)c2)o1`, the inhibition is 66.7% (active).

Take `CC(=O)Nc1ccc(N2C(=O)CCC2=O)cc1C`: the inhibition is -5.6% (inactive).

The values above are taken from PubChem BioAssay AID540281 (Sanford-Burnham Center for Chemical Genomics, 2011).
